Data from ChEMBL document CHEMBL1139389, “Discovery of the Poly(ADP-ribose) polymerase (PARP) inhibitor 2-[(R)-2-methylpyrrolidin-2-yl]-1H-benzimidazole-4-carboxamide (ABT-888) for the treatment of cancer” (J Med Chem, 2009).

What was measured:
[1] = AUC in Beagle dog at 2.5 mg/kg, po; type: ADME, organism-based, Canis lupus familiaris; set-up: dose 2.5 mg/kg, route oral; conditions: plasma
[2] = Cmax in Beagle dog at 2.5 mg/kg, po; type: ADME, organism-based, Canis lupus familiaris; set-up: dose 2.5 mg/kg, route oral; conditions: in vivo
[3] = Volume of distribution at steady state in Beagle dog at 2.5 mg/kg; type: ADME, organism-based, Canis lupus familiaris; set-up: dose 2.5 mg/kg; conditions: in vivo, read-out: Vdss
[4] = Clearance in Beagle dog at 2.5 mg/kg; type: ADME, organism-based, Canis lupus familiaris; set-up: dose 2.5 mg/kg; conditions: in vivo
[5] = Oral bioavailability in cynomolgus monkey at 2.5 mg/kg; type: ADME, organism-based, Macaca fascicularis; conditions: in vivo
[6] = Half life in cynomolgus monkey at 2.5 mg/kg, iv; type: ADME, organism-based, Macaca fascicularis; set-up: dose 2.5 mg/kg, route intravenous; conditions: in vivo
[7] = Cmax in cynomolgus monkey at 2.5 mg/kg, po; type: ADME, organism-based, Macaca fascicularis; set-up: dose 2.5 mg/kg, route oral; conditions: in vivo
[8] = Volume of distribution at steady state in cynomolgus monkey at 2.5 mg/kg; type: ADME, organism-based, Macaca fascicularis; set-up: dose 2.5 mg/kg; conditions: in vivo, read-out: Vdss
[9] = Water solubility of compound at physiological pH; type: physicochemical
[10] = molecular target: T1, Cytochrome P450 2A6 (Homo sapiens, UniProt P11509); assay: Inhibition of CYP2A6 in human liver microsomes; type: ADME, Microsome
T1 sequence (P11509 whole entry): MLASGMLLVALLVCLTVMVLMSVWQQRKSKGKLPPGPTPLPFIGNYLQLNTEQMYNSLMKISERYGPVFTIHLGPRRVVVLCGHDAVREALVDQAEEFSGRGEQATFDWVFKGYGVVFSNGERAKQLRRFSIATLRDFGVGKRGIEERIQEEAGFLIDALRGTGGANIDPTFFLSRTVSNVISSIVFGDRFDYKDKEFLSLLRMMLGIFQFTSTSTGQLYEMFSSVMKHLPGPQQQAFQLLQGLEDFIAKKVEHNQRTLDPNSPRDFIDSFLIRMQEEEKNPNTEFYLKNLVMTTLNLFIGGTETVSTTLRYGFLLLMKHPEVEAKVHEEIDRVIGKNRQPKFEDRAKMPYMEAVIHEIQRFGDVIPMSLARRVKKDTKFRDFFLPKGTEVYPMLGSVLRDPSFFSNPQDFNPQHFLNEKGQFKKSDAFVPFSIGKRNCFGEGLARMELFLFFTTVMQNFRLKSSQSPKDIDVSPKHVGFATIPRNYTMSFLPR

[11] = molecular target: Cytochrome P450 2D6 (Homo sapiens, UniProt P10635); assay: Inhibition of CYP2D6 in human liver microsomes; type: ADME, Microsome
Cytochrome P450 2D6, sequence (P10635 whole entry): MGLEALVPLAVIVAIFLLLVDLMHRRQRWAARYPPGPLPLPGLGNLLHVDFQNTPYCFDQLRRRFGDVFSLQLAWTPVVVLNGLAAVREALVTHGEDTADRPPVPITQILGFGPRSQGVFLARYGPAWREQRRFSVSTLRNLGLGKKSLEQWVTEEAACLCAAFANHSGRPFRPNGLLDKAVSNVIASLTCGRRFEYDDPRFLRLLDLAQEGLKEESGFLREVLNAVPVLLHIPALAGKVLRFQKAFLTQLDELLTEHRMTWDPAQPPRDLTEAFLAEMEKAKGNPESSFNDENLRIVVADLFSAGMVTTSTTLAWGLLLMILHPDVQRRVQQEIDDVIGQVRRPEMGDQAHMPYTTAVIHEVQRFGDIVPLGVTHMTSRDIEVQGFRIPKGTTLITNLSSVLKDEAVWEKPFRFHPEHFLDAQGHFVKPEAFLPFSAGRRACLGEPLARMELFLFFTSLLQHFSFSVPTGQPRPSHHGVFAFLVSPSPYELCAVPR

[12] = molecular target: Cytochrome P450 2C9 (Homo sapiens, UniProt P11712); assay: Inhibition of CYP2C9 in human liver microsomes; type: ADME, Microsome
Cytochrome P450 2C9, sequence (P11712 whole entry): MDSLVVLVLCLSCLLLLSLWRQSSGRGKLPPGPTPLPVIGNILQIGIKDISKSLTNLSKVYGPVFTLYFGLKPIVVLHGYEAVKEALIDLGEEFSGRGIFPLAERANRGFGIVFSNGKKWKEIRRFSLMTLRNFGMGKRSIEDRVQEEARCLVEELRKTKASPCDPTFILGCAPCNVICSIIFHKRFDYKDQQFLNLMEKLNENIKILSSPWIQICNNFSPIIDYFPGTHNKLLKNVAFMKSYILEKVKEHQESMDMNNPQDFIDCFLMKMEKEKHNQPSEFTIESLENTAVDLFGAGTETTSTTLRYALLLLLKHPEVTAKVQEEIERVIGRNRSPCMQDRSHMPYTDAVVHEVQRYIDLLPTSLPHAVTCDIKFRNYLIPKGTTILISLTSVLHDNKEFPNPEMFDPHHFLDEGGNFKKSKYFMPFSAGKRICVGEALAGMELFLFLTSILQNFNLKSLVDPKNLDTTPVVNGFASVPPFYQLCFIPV

[13] = molecular target: Cytochrome P450 2C19 (Homo sapiens, UniProt P33261); assay: Inhibition of CYP2C19 in human liver microsomes; type: ADME, Microsome
Cytochrome P450 2C19, sequence (P33261 whole entry): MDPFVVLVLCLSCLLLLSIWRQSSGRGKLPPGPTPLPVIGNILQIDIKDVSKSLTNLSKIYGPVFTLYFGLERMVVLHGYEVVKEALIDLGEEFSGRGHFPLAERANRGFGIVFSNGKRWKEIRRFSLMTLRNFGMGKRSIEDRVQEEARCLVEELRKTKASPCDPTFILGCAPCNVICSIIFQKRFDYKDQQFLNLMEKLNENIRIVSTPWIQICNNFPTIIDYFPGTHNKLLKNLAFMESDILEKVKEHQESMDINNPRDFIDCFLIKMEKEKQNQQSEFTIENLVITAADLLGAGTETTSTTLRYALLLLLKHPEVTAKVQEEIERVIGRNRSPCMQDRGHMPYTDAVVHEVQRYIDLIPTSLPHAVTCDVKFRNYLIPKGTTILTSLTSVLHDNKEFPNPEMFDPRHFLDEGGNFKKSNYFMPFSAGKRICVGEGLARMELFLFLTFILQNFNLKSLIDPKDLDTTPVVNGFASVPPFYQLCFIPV

[14] = molecular target: Cytochrome P450 2E1 (Homo sapiens, UniProt P05181); assay: Inhibition of CYP2E1 in human liver microsomes; type: ADME, Microsome
Cytochrome P450 2E1, sequence (P05181 whole entry): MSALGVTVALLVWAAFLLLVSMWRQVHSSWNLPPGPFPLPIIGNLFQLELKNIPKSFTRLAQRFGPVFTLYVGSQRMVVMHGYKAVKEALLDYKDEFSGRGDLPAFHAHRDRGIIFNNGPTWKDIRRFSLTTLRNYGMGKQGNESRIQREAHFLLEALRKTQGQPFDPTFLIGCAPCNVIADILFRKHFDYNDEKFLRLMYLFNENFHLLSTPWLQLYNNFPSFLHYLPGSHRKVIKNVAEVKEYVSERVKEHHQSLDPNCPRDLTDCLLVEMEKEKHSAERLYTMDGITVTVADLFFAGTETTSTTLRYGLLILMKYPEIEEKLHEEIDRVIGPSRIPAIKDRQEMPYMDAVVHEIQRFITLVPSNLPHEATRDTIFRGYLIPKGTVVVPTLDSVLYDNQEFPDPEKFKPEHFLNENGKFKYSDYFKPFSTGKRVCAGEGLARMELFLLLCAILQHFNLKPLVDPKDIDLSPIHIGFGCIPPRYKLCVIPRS

[15] = Protein binding in Sprague-Dawley rat plasma at 5 uM; type: ADME, cell-free; conditions: read-out: PPB (converted)
[16] = Protein binding in Beagle dog plasma at 5 uM; type: ADME, cell-free, Canis lupus familiaris; conditions: read-out: PPB (converted)
[17] = system: B16-F10; assay: Antitumor activity against mouse B16F10 cells xenografted in C57BL/6 mouse assessed as tumor volume at 12.5 mg/kg/day, po after 14 days; type: functional
[18] = system: B16-F10; assay: Antitumor activity against mouse B16F10 cells xenografted in C57BL/6 mouse assessed as growth inhibition at 12.5 mg/kg/day, po after 14 days relative to control; type: functional
[19] = system: B16-F10; assay: Potentiation of temozolomide-induced cytotoxicity against mouse B16F10 cells xenografted in C57BL/6 mouse assessed as growth inhibition at 5 mg/kg/day, po after 17 days relative to temozolomide monotherapy; type: functional
Outline: (§1)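 B16F10 syngeneic model: 6×10^4 cells in 50% matrigel injected sc into the flank of 6–8 week old female C57BL/6 mice (20 g), allocated to groups by injection order. Inhibitor given po bid days 6–11 at 1, 5 or 12.5 mg/kg/day; temozolomide 50 mg/kg/day po qd days 6–11. Tumor volume by caliper as L×W²/2; TGI versus temozolomide alone.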

[20] = system: B16-F10; assay: Potentiation of temozolomide-induced cytotoxicity against mouse B16F10 cells xenografted in C57BL/6 mouse assessed as growth inhibition at 1 mg/kg/day, po after 17 days relative to temozolomide monotherapy; type: functional; outline: as §1
[21] = system: MX1; assay: Potentiation of carboplatin-induced cytotoxicity against human MX1 cells xenografted in SCID mouse assessed as growth inhibition at 1 mg/kg/day, sc osmotic minipump after 42 days relative to carboplatin monotherapy; type: functional; conditions: route subcutaneous
Outline: (§2)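 MX-1 xenograft: 0.2 cc of 1:10 tumor brei injected sc into the flank of female SCID mice on day 0; size-matched on day 15, 10 mice/group. Inhibitor 1–50 mg/kg/day by sc osmotic minipump for 14 days from day 18; carboplatin 10 mg/kg ip on days 20, 24 and 28. Caliper volumes as L×W²/2; TGI relative to carboplatin alone.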

[22] = system: MX1; assay: Potentiation of carboplatin-induced cytotoxicity against human MX1 cells xenografted in SCID mouse assessed as growth inhibition at 12.5 mg/kg/day, sc osmotic minipump after 42 days relative to carboplatin monotherapy; type: functional; conditions: route subcutaneous; outline: as §2
[23] = system: MX1; assay: Potentiation of carboplatin-induced cytotoxicity against human MX1 cells xenografted in SCID mouse assessed as growth inhibition at 5 mg/kg/day, sc osmotic minipump after 42 days relative to carboplatin monotherapy; type: functional; conditions: route subcutaneous; outline: as §2
[24] = system: MX1; assay: Potentiation of cyclophosphamide-induced cytotoxicity against human MX1 cells xenografted in SCID mouse assessed as growth inhibition at 5 mg/kg/day, sc osmotic minipump after 48 days relative to cyclophosphamide monotherapy; type: functional; conditions: route subcutaneous
Outline: (§3)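 Female SCID mice bearing sc MX-1 brei (0.2 cc of 1:10, day 0), size-matched on day 15, 10 per group. Inhibitor 5, 12.5 or 25 mg/kg/day by sc osmotic minipump for 14 days from day 18; cyclophosphamide 12.5 mg/kg ip on days 20, 24 and 28. Volumes from caliper L×W²/2; TGI versus cyclophosphamide alone.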

[25] = system: MX1; assay: Potentiation of cyclophosphamide-induced cytotoxicity against human MX1 cells xenografted in SCID mouse assessed as growth inhibition at 25 mg/kg/day, sc osmotic minipump after 48 days relative to cyclophosphamide monotherapy; type: functional; conditions: route subcutaneous; outline: as §3
[26] = system: MX1; assay: Potentiation of carboplatin-induced cytotoxicity against human MX1 cells xenografted in SCID mouse assessed as growth inhibition at 25 mg/kg/day, sc osmotic minipump after 42 days relative to carboplatin monotherapy; type: functional; conditions: route subcutaneous; outline: as §2
[27] = Half life in CD1 mouse at 3 mg/kg, iv; type: ADME, organism-based; set-up: dose 3 mg/kg, route intravenous; conditions: in vivo
Outline: (§4)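 Mouse PK: oral dose 10 mg/kg in 2.5% EtOH, 1 drop Tween-80, 25% PEG400 in PBS; iv dose 3 mg/kg in 2.5% EtOH, 5% DMSO, 1 drop Tween-80, 25% PEG400 in PBS. Oral bioavailability, iv half-life, oral AUC and Cmax derived from plasma profiles.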

[28] = AUC in CD1 mouse at 10 mg/kg, po; type: ADME, organism-based; set-up: dose 10 mg/kg, route oral; conditions: plasma; outline: as §4
[29] = Cmax in CD1 mouse at 10 mg/kg, po; type: ADME, organism-based; set-up: dose 10 mg/kg, route oral; conditions: in vivo; outline: as §4
[30] = Half life in Sprague-Dawley rat at 5 mg/kg, iv; type: ADME, organism-based; set-up: dose 5 mg/kg, route intravenous; conditions: in vivo
[31] = AUC in Sprague-Dawley rat at 5 mg/kg, po; type: ADME, organism-based; set-up: dose 5 mg/kg, route oral; conditions: plasma
[32] = Cmax in Sprague-Dawley rat at 5 mg/kg, po; type: ADME, organism-based; set-up: dose 5 mg/kg, route oral; conditions: in vivo

In the case of `C[C@]1(c2nc3c(C(N)=O)cccc3[nH]2)CCCN1` [VELIPARIB], the AUC [1] is reported as 3200 ng·h/mL, the Cmax [2] is reported as 800 ng/mL and the Vd [3] is reported as 2.2 L/kg. It also gave a clearance [4] of 10 mL/min/kg, a bioavailability [5] of 56% and a half-life [6] of 1.9 h. For the same molecule, the Cmax [7] was 300 ng/mL, the Vd [8] was 3.1 L/kg and the solubility [9] was over 5000 µg/mL. For the same molecule, the Activity [10] was “Not Active”, the Activity [11] was “Not Active” and the Activity [12] was “Not Active”. The Activity [13] was “Not Active”, the Activity [14] was “Not Active” and the fraction unbound at 5 µM [15] was 0.59. The fraction unbound at 5 µM [16] was 0.59, the Activity [17] was 2452 mm3 and the TGI [18] was 28%. It also gave a TGI [19] of 60%, a TGI [20] of 43% and a TGI [21] of 21%. It also gave a TGI [22] of 58%, a TGI [23] of 17% and a TGI [24] of 31%. The TGI [25] was 61%, the TGI [26] was 78% and the half-life [27] was 1.6 h. It also gave an AUC [28] of 2200 ng·h/mL, a Cmax [29] of 1600 ng/mL and a half-life [30] of 1.2 h. For the same molecule, the AUC [31] was 1500 ng·h/mL and the Cmax [32] was 500 ng/mL.
